Data reported in ChEMBL document CHEMBL1156796, “Design, synthesis, and antihepatitis B virus activities of novel 2-pyridone derivatives” (J Med Chem, 2010).

How the values were obtained:
Hepatitis B virus [1] = assay: Antiviral activity against HBV infected in human HepG2(2.2.15) cells assessed as inhibition of HBV DNA replication after 9 days by PCR; type: functional, organism-based
Hepatitis B virus [2] = assay: Antiviral activity against HBV infected in human HepG2(2.2.15) cells assessed as inhibition of HBsAg level after 9 days by ELISA; type: functional, organism-based; settings: HepG2 2.2.15, 216 h
Hepatitis B virus [3] = assay: Antiviral activity against HBV infected in human HepG2(2.2.15) cells assessed as inhibition of HBeAg level after 9 days by ELISA; type: functional, organism-based; settings: HepG2 2.2.15, 216 h
[4] = Selectivity index, ratio of CC50 for human HepG2(2.2.15) cells to IC50 for HBV infected in human HepG2(2.2.15) cells assessed as inhibition of HBV DNA replication; type: functional
[5] = Cytotoxicity against human HepG2(2.2.15) cells; type: cell-based
[6] = Selectivity index, ratio of CC50 for human HepG2(2.2.15) cells to IC50 for HBV infected in human HepG2(2.2.15) cells assessed as inhibition of HBsAg; type: functional
How it was run: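 MTT at 5 g/L added 4 h before lysis in 10% SDS/50% DMF, pH 7.2, with OD read at 570 nm. IC50: HBsAg in day-9 supernatants measured by ELISA. SI = CC50/IC50.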

[7] = Selectivity index, ratio of CC50 for human HepG2(2.2.15) cells to IC50 for HBV infected in human HepG2(2.2.15) cells assessed as inhibition of HBeAg; type: functional
[8] = Hepatitis B virus, HepG2 2.2.15, 216 h, read-out: IC50

| SMILES | IC50 (Hepatitis B virus [1]; [8]) | IC50 (Hepatitis B virus [2]) | IC50 (Hepatitis B virus [3]) | Ratio CC50/IC50 [4] | CC50 [5] | Ratio CC50/IC50 [6] | Ratio CC50/IC50 [7] | IC50 (Hepatitis B virus [1]; hepg2 2.2.15) |
| --- | --- | --- | --- | --- | --- | --- | --- | --- |
| COc1ccc(C(=O)c2ccc(=O)n(-c3ccc(F)cc3)c2)c(O)c1 | 98.3 µM | > 118 µM | > 118 µM | >1.2 | > 118 µM |  |  |  |
| COc1ccc(/C(=N/Cc2cccc(F)c2)c2ccc(=O)n(Cc3cccc(F)c3)c2)c(O)c1 | 2.1 µM | 13 µM | 0.5 µM | 3.81 | 8 µM | 0.62 | 16 |  |
| COc1ccc(C(=O)c2ccc(=O)n(-c3ccccc3C)c2)c(O)c1 | 11 µM | 18 µM | 0.1 µM | >10.85 | > 119 µM | >6.63 | >1194 |  |
| COc1ccc(C(=O)c2ccc(=O)n(-c3cc(C)ccc3C)c2)c(O)c1 | 0.5 µM | 13 µM | 38 µM | 1 | 0.5 µM | 0.04 | 0.01 |  |
| COc1ccc(C(=O)c2ccc(=O)n(-c3ccc(C)cc3)c2)c(O)c1 | 5 µM | > 119 µM | 2 µM | >23.9 | > 119 µM |  | >59.7 |  |
| Nc1ncnc2c1ncn2CCOCP(=O)(O)O [ADEFOVIR] | 0.517 µM | 305 µM | 286 µM | 1044.5 | 540 µM | 1.77 | 1.89 |  |
| COc1ccc(/C(=N/Cc2ccccc2)c2ccc(=O)n(Cc3ccccc3)c2)c(O)c1 | 31.5 µM | 40 µM | 4.4 µM | 3.24 | 102 µM | 2.55 | 23.18 |  |
| COc1ccc(/C(=N/Cc2ccc(F)cc2)c2ccc(=O)n(Cc3ccc(F)cc3)c2)c(O)c1 | 64.5 µM | > 86.9 µM | > 86.9 µM | 0.15 | 10 µM | <0.12 | <0.12 |  |
| CCCCCn1cc(C(=O)c2ccc(OC)cc2O)ccc1=O | 20 µM | 46 µM | 39 µM | 3.95 | 79 µM | 1.72 | 2.03 |  |
| COc1ccc(/C(=N/Cc2ccc(F)cc2F)c2ccc(=O)n(Cc3ccc(F)cc3F)c2)c(O)c1 | 3 µM | 13 µM | 40 µM | 3.33 | 10 µM | 0.77 | 0.25 |  |
| COc1ccc(/C(=N/Cc2ccc(C)cc2)c2ccc(=O)n(Cc3ccc(C)cc3)c2)c(O)c1 | 21.7 µM | > 118 µM | > 118 µM | 0.92 | 20 µM | <0.17 | <0.17 |  |
| COc1ccc(C/N=C(\c2ccc(=O)n(Cc3ccc(OC)cc3)c2)c2ccc(OC)cc2O)cc1 | 1 µM | 36 µM | 2 µM | 32 | 32 µM | 0.89 | 16 |  |
| COc1ccc(C(=O)c2ccc(=O)n(C(C)C)c2)c(O)c1 | 170 µM | 846 µM | > 846 µM | 4.09 | 696 µM | 0.82 | <0.82 |  |
| COc1ccc(/C(=N/C2CC2)c2ccc(=O)n(C3CC3)c2)c(O)c1 | > 462 µM | 123 µM | 10 µM | <0.35 | 164 µM | 1.33 | 16.4 |  |
| CCOc1ccc(-n2cc(C(=O)c3ccc(OC)cc3O)ccc2=O)cc1 | 0.206 µM | > 110 µM | 55 µM | >532 | > 110 µM |  | >1.99 |  |
| C=CC/N=C(\c1ccc(=O)n(CC=C)c1)c1ccc(OC)cc1O | 12 µM | 98 µM | 40 µM | 1.67 | 20 µM | 0.2 | 0.5 |  |
| CCC/N=C(\c1ccc(=O)n(CCC)c1)c1ccc(OC)cc1O | 33.8 µM | > 122 µM | > 122 µM | 3.55 | 120 µM | <1 | <1 |  |
| COc1ccc(C(=O)c2ccc(=O)n(-c3ccccc3OC)c2)c(O)c1 | 76 µM | > 114 µM | 49 µM | >1.5 | > 114 µM |  | >2.3 |  |
| C=CCn1cc(C(=O)c2ccc(OC)cc2O)ccc1=O | 101 µM | 276 µM | 58 µM | 2.3 | 232 µM | 0.84 | 4 |  |
| COc1ccc(C(=O)c2ccc(=O)n(-c3cccc(C)c3)c2)c(O)c1 | 0.8 µM | 29 µM | 0.3 µM | 198.75 | 159 µM | 5.48 | 530 |  |
| COc1ccc(C(=O)c2ccc(=O)n(-c3ccc(Cl)cc3)c2)c(O)c1 | 6.2 µM | 61 µM | 1.6 µM | 26.45 | 164 µM | 2.69 | 102.5 |  |
| COc1ccc(-n2cc(C(=O)c3ccc(OC)cc3O)ccc2=O)cc1 | 5.2 µM | > 114 µM | 222 µM | 66.54 | 346 µM |  | 1.56 |  |
| CCCn1cc(C(=O)c2ccc(OC)cc2O)ccc1=O | 33.3 µM | > 139 µM | 46.3 µM | 3.93 | 131 µM |  | 2.83 |  |
| COc1ccc(C(=O)c2ccc(=O)n(-c3ccc([N+](=O)[O-])cc3)c2)c(O)c1 |  | > 109 µM | > 109 µM |  | 177 µM | <1.07 | <1.07 | Not Active |
| COc1ccc(/C(=N/C(C)C)c2ccc(=O)n(C(C)C)c2)c(O)c1 | > 122 µM | > 122 µM | 54 µM |  | > 122 µM |  | >2.26 |  |
| COc1ccc(C(=O)c2ccc(=O)n(C3CCCCC3)c2)c(O)c1 | 99.6 µM | 99 µM | 0.73 µM | 0.15 | 15 µM | 0.15 | 20.55 |  |
| COc1ccc(C(=O)c2ccc(=O)n(-c3ccc(C(C)=O)cc3)c2)c(O)c1 | 11.2 µM | > 110 µM | 774 µM | 11.88 | 133 µM | <1.21 | 0.17 |  |
